Test results reported in ChEMBL document CHEMBL4020827, “Targeting Multiple Effector Pathways in Pancreatic Ductal Adenocarcinoma with a G-Quadruplex-Binding Small Molecule” (J Med Chem, 2018).

Experiments:
MIA PaCa-2 [1] = experiment: Antitumor activity against human MIAPaCa2 cells xenografted in CD-1 nude mouse assessed as change in tumor volume at 15 mg/kg, iv administered twice weekly for 4 weeks measured on day 62 relative to control; type: functional
How it was run: (§1)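 Female CD-1 nude mice (2-3 months, 20−25 g) given 5 x 10^6 MIA PaCa-2 cells subcutaneously in right flank with Matrigel; dosing began once tumors were established (approx. 13 days, mean 0.05 cm3). Eight mice/group, IV in saline twice weekly for 28 days (8 doses) against a saline group. Tumors measured by calliper (length × width × height × π/6), with body weight. Student's t test.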

[2] = Binding affinity to 5'-FAM/3'-TAMRA labeled BCL2 promoter G-quadruplex DNA (unknown origin) assessed as change in melting temperature at 1 uM by FRET assay
How it was run: (§2)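 FRET melting with FAM/TAMRA dual-labelled oligonucleotides at 400 nM, annealed at 95 °C for 10 min in 60 mM potassium cacodylate pH 7.4 and slowly cooled. Ligand final 1 μM; solution contains 50 mM K+. Fluorescence read every 0.5 °C over 30–100 °C with 30 s hold, excitation 450–495 nm and emission 515–545 nm. ΔTm from curve fitting, triplicate measurements.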

[3] = Selectivity index, ratio of IC50 for human WI38 cells to IC50 for human MIAPaCa2 cells; type: functional
How it was run: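 SRB growth-inhibition assay over 96 h with compounds dissolved in water; cells grown in 10 % FBS at 37 °C, 5% CO2. Absorbance at 540 nm as a percentage of untreated wells gives the IC50. Values are averages of >3 determinations, with the ratio taken as WI-38 IC50 over MIA PaCa-2 IC50.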

[4] = Binding affinity to 5'-FAM/3'-TAMRA labeled KRAS21 promoter G-quadruplex DNA (unknown origin) assessed as change in melting temperature at 1 uM by FRET assay
How it was run: (§3)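 FRET melting of FAM/TAMRA dual-labelled promoter G4 oligonucleotides, 400 nM, annealed at 95 °C for 10 min in 60 mM potassium cacodylate (pH 7.4) then cooled to RT. Ligand at 1 μM in solution with 50 mM K+. Fluorescence (ex 450–495, em 515–545 nm) read every 0.5 °C over 30–100 °C with a 30 sec hold per step. ΔTm from curve fitting; triplicate measurements.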

[5] = Toxicity in iv dosed CD-1 nude mouse assessed as death measured up to 72 hrs; type: organism-based; conditions: in vivo
How it was run: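 CD1 nude mice, two per group, given single IV doses in saline (10, 20, 30, 35, 40, 45, 50 and 60 mg/kg), with repeat dosing weekly. Watched for adverse effects for up to 72 h. Tolerated dose taken as highest cohort in which all mice survived without observed ill-effects.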

Homo sapiens = species on record: Homo sapiens; experiment: Binding affinity to 5'-FAM/3'-TAMRA labeled human telomeric F21T G-quadruplex DNA assessed as change in melting temperature at 1 uM by FRET assay; how it was run: as §2
MIA PaCa-2 [6] = experiment: Growth inhibition of human MIAPaCa2 cells after 96 hrs by SRB assay; type: functional, cell-based; conditions: MIA PaCa-2, 96 h
How it was run: (§4)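 Cell lines kept at 37 °C, 5% CO2 in medium with 10% FBS and 2 mM L-glutamine. Compound dissolved in water, filter-sterilised, 10 mM stock diluted into media. Growth read by 96 h sulforhodamine B assay, absorbance at 540 nm. IC50 taken from mean absorbance per concentration as % of untreated wells, >3 individual determinations with standard deviations.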

[7] = Binding affinity to 5'-FAM/3'-TAMRA labeled T-loop duplex DNA (unknown origin) assessed as change in melting temperature at 1 uM by FRET assay; how it was run: as §2
A549 = experiment: Growth inhibition of human A549 cells after 96 hrs by SRB assay; type: functional, cell-based; conditions: A549, 96 h; how it was run: as §4
[8] = Binding affinity to 5'-FAM/3'-TAMRA labeled KRAS32 promoter G-quadruplex DNA (unknown origin) assessed as change in melting temperature at 1 uM by FRET assay; how it was run: as §3
MIA PaCa-2 [9] = experiment: Antitumor activity against human MIAPaCa2 cells xenografted in CD-1 nude mouse assessed as change in tumor volume at 15 mg/kg, iv administered twice weekly for 4 weeks measured on day 29 relative to control; type: functional; how it was run: as §1
[10] = Binding affinity to 5'-FAM/3'-TAMRA labeled HSP90B promoter G-quadruplex DNA (unknown origin) assessed as change in melting temperature at 1 uM by FRET assay; how it was run: as §2
[11] = Binding affinity to 5'-FAM/3'-TAMRA labeled human telomeric F21T G-quadruplex DNA by fluorescence anisotropy titration method
[12] = Binding affinity to 5'-FAM/3'-TAMRA labeled HSP90A promoter G-quadruplex DNA (unknown origin) assessed as change in melting temperature at 1 uM by FRET assay; how it was run: as §3
CAPAN-1 = experiment: Growth inhibition of human Capan1 cells after 96 hrs by SRB assay; type: functional, cell-based; conditions: CAPAN-1, 96 h; how it was run: as §4
BXPC-3 = experiment: Growth inhibition of human BxPC3 cells after 96 hrs by SRB assay; type: functional, cell-based; conditions: BXPC-3, 96 h; how it was run: as §4

SMILES | Activity (MIA PaCa-2 [1]) | ΔTm [2] | Ratio IC50 [3] | ΔTm [4] | MTD at 72 h [5] | ΔTm (Homo sapiens) | IC50 (MIA PaCa-2 [6]) | ΔTm [7] | IC50 (A549) | ΔTm [8] | Activity (MIA PaCa-2 [9]) | ΔTm [10] | Kd [11] | ΔTm [12] | IC50 (CAPAN-1) | IC50 (BXPC-3)
CN1CCN(CCCNc2cc3c4c(c(NCCCN5CCN(C)CC5)cc5c4c2C(=O)N(CCCN2CCOCC2)C5=O)C(=O)N(CCCN2CCOCC2)C3=O)CC1 | -56.7% | 26.4 °C | 21 | 22.5 °C | 25 mg/kg | 26.6 °C | 11 nM | 4.9 °C | 19 nM | 19.8 °C | -66.7% | 28.6 °C | 20 nM | 33.1 °C |  | 
Nc1ccn([C@@H]2O[C@H](CO)[C@@H](O)C2(F)F)c(=O)n1 [GEMCITABINE] | -61.7% |  |  |  |  |  |  |  |  |  | -66.7% |  |  |  | 19 nM | 6 nM
